Assay results gathered from unrelated publications.
Each line is one published result; the experiments were not run side by side.
Target: G protein-coupled receptor kinase 3 (GRK3, Homo sapiens, UniProt P35626)
Residues used in one study (P35626 1-688): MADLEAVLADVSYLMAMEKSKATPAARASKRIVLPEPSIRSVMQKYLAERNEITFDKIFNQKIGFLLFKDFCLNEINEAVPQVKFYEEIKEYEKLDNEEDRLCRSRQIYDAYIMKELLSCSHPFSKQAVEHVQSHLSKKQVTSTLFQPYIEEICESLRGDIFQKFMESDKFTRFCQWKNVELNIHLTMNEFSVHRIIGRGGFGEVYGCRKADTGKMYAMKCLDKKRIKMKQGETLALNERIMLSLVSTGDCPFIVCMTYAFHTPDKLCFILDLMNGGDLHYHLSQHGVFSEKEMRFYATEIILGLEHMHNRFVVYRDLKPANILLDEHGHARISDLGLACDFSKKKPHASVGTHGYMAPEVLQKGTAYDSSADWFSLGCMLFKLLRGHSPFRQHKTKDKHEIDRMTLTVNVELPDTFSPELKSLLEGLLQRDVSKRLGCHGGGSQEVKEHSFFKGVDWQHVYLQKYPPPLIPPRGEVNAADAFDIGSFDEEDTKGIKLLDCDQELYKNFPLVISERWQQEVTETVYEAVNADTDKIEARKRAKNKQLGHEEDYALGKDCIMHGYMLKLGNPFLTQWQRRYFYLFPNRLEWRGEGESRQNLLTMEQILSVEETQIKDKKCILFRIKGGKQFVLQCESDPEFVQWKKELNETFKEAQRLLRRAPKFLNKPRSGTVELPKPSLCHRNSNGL

CCN1CCC2(CC1)NC(=O)c1c(c3ccc(Cl)c(Cl)c3n1C)C2C#N (racemic) — ΔTm (thermal stability; DSF; 10 µM): 0.8 °C
COc1cc(Cl)c(C(=O)N[C@@H](CN[C@H]2CC[C@@H](N)CC2)Cc2ccc(C#N)cc2)cc1-c1ccc(CN[C@H](C)c2ccc(C)cc2)o1 — remaining activity (enzyme activity; inhibitor; 1 µM): 99%
NS(=O)(=O)c1cc(NC(=O)Cc2ccccc2)ccc1Oc1cccc(Cl)c1 — remaining binding (cell-free assay; competition with immobilised ligand; 1 µM): 100%
Cn1c2c(Cl)c(Cl)ccc2c2cn[nH]c(=O)c21 — ΔTm (thermal stability; DSF; 10 µM): 0 °C
CC(C)(O)[C@H]1CC[C@H](Nc2ccc3ncc(-c4cccc(C(F)(F)F)c4)n3n2)CC1 — remaining activity (enzyme activity; inhibitor; 1 µM): 107%
CCCOc1ccc([C@@H]2[C@@H](C(=O)O)[C@H](c3ccc4c(c3)OCO4)CN2CC(=O)Nc2c(CC)cccc2CC)cc1 — remaining binding (cell-free assay; competition with immobilised ligand; 1 µM): 100%
O=C(Nc1cnn(-c2csc(C(=O)NC3COC3)c2)c1)Nc1ccccc1Cl — remaining activity (enzyme activity; inhibitor; 5 µM): 102%
CS(=O)(=O)N1CCCC(NC(=O)[C@H](CCC2CCCCC2)NC(=O)c2ccc(CNc3ncnc4c3nnn4-c3ccccc3)cc2)C1 (some centres unmarked) — remaining binding (cell-free assay; competition with immobilised ligand; 0.1 µM): 100%
CCCS(=O)(=O)Nc1ccc(F)c(C(=O)c2c[nH]c3ncc(-c4ccc(Cl)cc4)cc23)c1F — inhibition (enzyme activity; inhibitor; 1 µM): < 10%
CC(C)(C)c1nc2c(s1)c1nc(N)ncc1c1ccc(NS(=O)(=O)c3c(F)cccc3F)c(F)c12 — remaining activity (enzyme activity; inhibitor; radiometric; 1 µM): 96%
O=C(O)[C@H]1[C@H](Cn2nnc3ccccc3c2=O)CC[C@@H]1C(=O)c1ccc(OCCC2CCOCC2)cc1 — remaining binding (cell-free assay; competition with immobilised ligand; 1 µM): 100%
Cn1c2c(c3ccc(Cl)c(Cl)c31)C(C#N)C1(CCOCC1)NC2=O (centres unmarked) — ΔTm (thermal stability; DSF; 10 µM): 0 °C
COc1cc2ncnc(Nc3ccc(Oc4ccccc4)c(C)c3C)c2cc1OC — inhibition (enzyme activity; inhibitor; 1 µM): -2%
N#CC1c2c([nH]c3c(Cl)c(Cl)ccc23)C(=O)NC12CCCCC2 (racemic) — ΔTm (thermal stability; DSF; 10 µM): 0.7 °C
CS(=O)(=O)c1cc(C2(NC(=O)c3cncc4c3cnn4-c3ccc(F)cc3)CC2)ccn1 — remaining binding (cell-free assay; competition with immobilised ligand; 1 µM): 100%
Cc1ccc(C(=O)Nc2ccc(CN3CCN(C)CC3)c(C(F)(F)F)c2)cc1C#Cc1cnc2cccnn12 — remaining activity (enzyme activity; inhibitor; 23.5 nM): 76%
Cn1c2c(c3ccccc31)C(C#N)C(C)(C)NC2=O (centres unmarked) — ΔTm (thermal stability; DSF; 10 µM): 0.2 °C
Cc1c(NC(=O)c2cc(C(N)=O)nc3cc(F)ccc23)c(C(F)(F)F)nn1Cc1ccc(C#N)cc1 — remaining binding (cell-free assay; competition with immobilised ligand; 1 µM): 89%
Cn1c2c(c3ccc(Cl)c(Cl)c31)C(C#N)C(C)(C)NC2=O (centres unmarked) — ΔTm (thermal stability; DSF; 10 µM): 0.6 °C
N#CCCc1ccc2c(c1)-c1[nH]c3ccc([N+](=O)[O-])cc3c1CC(=O)N2 — remaining signal (cell-free assay; 0.5 µM): 97.1%
